ChEMBL document CHEMBL1131125, “Effect of polyamine analogues on hypusine content in JURKAT T-cells” (J Med Chem, 1998)

What was measured:
Jurkat [1] = assay: Inhibitory activity against growth of JURKAT cells after 144h.; type: functional, cell-based; conditions: Homo sapiens
How it was run: (§1)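 JURKAT cells were grown in RPMI-1640 with 10% fetal calf serum, 2 mM L-glutamine and 1 mM aminoguanidine. Cells were counted electronically. IC50 is the concentration giving 50% of untreated growth, mean of at least two experiments.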

Jurkat [2] = assay: competitive inhibition of [3H]SPD transport in JURKAT cells; type: functional, cell-based, Homo sapiens
How it was run: (§2)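 [3H]spermidine uptake rate into JURKAT cells was measured at six spermidine concentrations, without analogue and with analogue at 50, 25 and 10 μM. Lineweaver–Burk plots were used to assign the competitive mode and derive Ki. Values are means of two or three experiments.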

Jurkat [3] = assay: effect of compound on polyamine biosynthetic enzymes in JURKAT cells using AdoMetDC assay; type: functional, Homo sapiens
Jurkat [4] = assay: effect of compound on polyamine biosynthetic enzymes in JURKAT cells using ODC assay; type: functional, Homo sapiens
Jurkat [5] = assay: % of hypusine (Hpu) in JURKAT cells after 144 hr at 5 uM concentration; type: functional, cell-based; conditions: Homo sapiens
How it was run: (§3)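 JURKAT cells in log-phase growth were exposed to analogue for 144 h, at 2 μM for the tetraamines or 5 μM for the triamines. Cells were washed twice with ice-cold RPMI-1640 and extracted with 1.2 N HClO4. Values are percent of untreated control, mean ± SD of 2–5 determinations, each in triplicate.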

Jurkat [6] = assay: % of putrescine (PUT) in JURKAT cells after 144 hr at 5 uM concentration; type: functional, cell-based; conditions: Homo sapiens
How it was run: (§4)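 Log-phase JURKAT cells were treated with analogue for 144 h, at 2 μM for tetraamines or 5 μM for triamines. After two ice-cold RPMI-1640 washes, pellets were extracted with 1.2 N HClO4. Results are percent of untreated control, mean ± SD of 2–5 determinations run in triplicate.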

Jurkat [7] = assay: % of spermidine (SPD) in JURKAT cells after 144 hr at 5 uM concentration; type: functional, cell-based; conditions: Homo sapiens; how it was run: as §4
Jurkat [8] = assay: % of spermine (SPM) in JURKAT cells after 144 hr at 5 uM concentration; type: functional, cell-based; conditions: Homo sapiens; how it was run: as §4
L1210 [9] = assay: % of putrescine (PUT) in L1210 cells after 48 hr at 100 uM concentration; type: functional, cell-based; conditions: Mus musculus
L1210 [10] = assay: % of spermidine (SPD) in L1210 cells after 48 hr at 100 uM concentration; type: functional, cell-based; conditions: Mus musculus
L1210 [11] = assay: % of spermine (SPM) in L1210 cells after 48 hr at 100 uM concentration; type: functional, cell-based; conditions: Mus musculus
L1210 [12] = assay: Effect of compound on polyamine biosynthetic enzymes in L1210 cells using AdoMetDC assay; type: functional, Mus musculus
L1210 [13] = assay: Effect of compound on polyamine biosynthetic enzymes in L1210 cells using ODC assay; type: functional, Mus musculus
L1210 [14] = assay: Activity of compound measured against L1210 cells; type: functional, cell-based, Mus musculus
Jurkat [15] = assay: inhibitory activity against growth of JURKAT cells after 144h.; type: functional, cell-based; conditions: Homo sapiens; how it was run: as §1
Jurkat [16] = assay: competitive inhibition of [3H]SPD transport by JURKAT cells; type: functional, cell-based, Homo sapiens; how it was run: as §2
Jurkat [17] = assay: % of hypusine (Hpu) in JURKAT cells after 144 hr at 2 uM concentration; type: functional, cell-based; conditions: Homo sapiens; how it was run: as §3
Jurkat [18] = assay: % of putrescine (PUT) in JURKAT cells after 144 h at 2 uM concentration; type: functional, cell-based; conditions: Homo sapiens; how it was run: as §4
Jurkat [19] = assay: % of spermidine (SPD) in JURKAT cells after 144 hr at 2 uM concentration; type: functional, cell-based; conditions: Homo sapiens; how it was run: as §4
Jurkat [20] = assay: % of spermine (SPM) in JURKAT cells after 144 hr at 2 uM concentration; type: functional, cell-based; conditions: Homo sapiens; how it was run: as §4
L1210 [21] = assay: % of spermidine (SPD) in L1210 cells after 48 hr at 10 uM concentration; type: functional, cell-based; conditions: Mus musculus
L1210 [22] = assay: % of spermine (SPM) in L1210 cells after 48 hr at 10 uM concentration; type: functional, cell-based; conditions: Mus musculus
L1210 [23] = assay: % of putrescine (PUT) in L1210 cells after 48 hr at 10 uM concentration; type: functional, cell-based; conditions: Mus musculus
L1210 [24] = assay: effect of compound on polyamine biosynthetic enzymes in L1210 cells using AdoMetDC assay; type: functional, Mus musculus
L1210 [25] = assay: effect of compound on polyamine biosynthetic enzymes in L1210 cells using ODC assay; type: functional, Mus musculus
L1210 (mouse) [26] = assay: % of hypusine (Hpu) in control cells after 72 hr at 2 uM concentration
L1210 (mouse) [27] = assay: % of spermine (SPM) in control cells after 72 hr at 2 uM concentration
L1210 (mouse) [28] = assay: % of putrescine (PUT) in control cells after 72 hr at 2 uM concentration
L1210 (mouse) [29] = assay: % of spermidine (SPD) in control cells after 72 hr at 2 uM concentration
Jurkat [30] = assay: Competitive inhibition of [3H]SPD (spermidine) transport in JURKAT cells; type: functional, cell-based, Homo sapiens; how it was run: as §2

Row | SMILES | IC50 (Jurkat [1]) | AdoMetDC activity (% of control) (Jurkat [3]) | ODC activity (% of control) (Jurkat [4]) | Level (Jurkat [5]) | Level (Jurkat [6]) | Level (Jurkat [7]) | Level (Jurkat [8]) | Level (L1210 [9]) | Level (L1210 [10]) | Level (L1210 [11]) | Control (L1210 [13]) | Ki (L1210 [14]) | IC50 (Jurkat [15]) | Ki (Jurkat [16]) | Level (Jurkat [17]) | Level (Jurkat [18]) | Level (Jurkat [19]) | Level (Jurkat [20]) | Level (L1210 [21]) | Control (L1210 [24]) | also measured
1 | NCCCCCNCCCCN | 70 µM | 79.3% | 34.7% | 80.2% | 0% | 0% | 25.2% | 0% | 0% | 53% | 19% | 1400 nM | – | – | – | – | – | – | – | – | Ki (Jurkat [2]): 2800 nM; Control (L1210 [12]): 57%
2 | CCNCCCNCCCNCCCNCC [BIS(ETHYL)NORSPERMINE] | – | 51.4% | 16.9% | – | – | – | – | – | – | – | – | – | 650 nM | 14.4 µM | 58.9% | 0% | 9.2% | 5.5% | 14% | 42% | Level (L1210 [22]): 31%; Level (L1210 [23]): 30%; Control (L1210 [25]): 10%; Level (L1210 (mouse) [26]): 56.8%; Level (L1210 (mouse) [27]): 13.4%; Level (L1210 (mouse) [28]): 0%; Level (L1210 (mouse) [29]): 3.8%
3 | NCCCCCNCCCCCN | – | 84.9% | 53.3% | 86.4% | 0% | 1.1% | 38.8% | 0% | 0% | 33% | – | 14000 nM | 1200 nM | 13.8 µM | – | – | – | – | – | 88% | Control (L1210 [25]): 16%
4 | CCNCCCCNCCCCNCCCCNCC [DIETHYLHOMOSPERMINE] | 0.2 µM | 61.6% | 29.8% | – | – | – | – | – | – | – | 7% | 2000 nM | – | – | 73.2% | 0% | 0% | 13.4% | 0% | 41% | Ki (Jurkat [30]): 8.8 µM; Level (L1210 [22]): 61%; Level (L1210 [23]): 0%
